Source: paper PMC10786240 (Antiviral research, 2019)
“Also recorded” adds a separate entry of the source.

How the values were obtained:
[1] = system: OSBP localization in HCT-116 cells; assay: immunofluorescence imaging of endogenous OSBP localization; assay type: cell-based; settings: for OSBP cellular localization: 24 h, OSW-1 1 nM, 25-OHC, ITZ, TTP, THEV 10,000 nM, Golgi marker TGN46; for OSBP cellular localization on co-administration with OSW-1: 24 h, 10,000 nM compound with 1 nM OSW-1
OSBP levels in cells = settings: cited from earlier work
[2] = system: OSBP levels in HCT-116 and HEK293 cells; assay: OSBP expression in cells upon 24 h compound treatment; assay type: cell-based, human; settings: for effect of co-administration on OSW-1-induced reduction of OSBP levels: 10,000 nM compound with 1 nM OSW-1, HEK293 and HCT116; for effect on OSBP cellular levels: OSW-1 1 nM, Taxol 10 nM, ITZ, THEV, TTP 10,000 nM, HEK293 and HCT-116
Summary of the method: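 HCT-116 (McCoy's 5A, 10% serum, 1% penicillin-streptomycin) or HEK293 cells seeded 5×10^5 per well, 20 h at 37 °C. Compound diluted from stock in complete medium, alone or with 1 nM OSW-1 co-treatment, for 24 h; DMSO vehicle control. Lysates immunoblotted for OSBP (A-5 antibody), β-actin as loading reference. Bands averaged over independent experiments.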

full-length GFP-OSBP = settings: read-out: KD for full-length GFP-OSBP; microscale thermophoresis; cited from earlier work
human ORP4 [3] = target: T1, human ORP4 (Homo sapiens, UniProt Q969R2); assay: 96-well [3H]-25-OHC competitive binding assay, ORP4; settings: compound at 10,000 nM; 20 nM 3H-25-OHC
T1 sequence (Q969R2 1-916): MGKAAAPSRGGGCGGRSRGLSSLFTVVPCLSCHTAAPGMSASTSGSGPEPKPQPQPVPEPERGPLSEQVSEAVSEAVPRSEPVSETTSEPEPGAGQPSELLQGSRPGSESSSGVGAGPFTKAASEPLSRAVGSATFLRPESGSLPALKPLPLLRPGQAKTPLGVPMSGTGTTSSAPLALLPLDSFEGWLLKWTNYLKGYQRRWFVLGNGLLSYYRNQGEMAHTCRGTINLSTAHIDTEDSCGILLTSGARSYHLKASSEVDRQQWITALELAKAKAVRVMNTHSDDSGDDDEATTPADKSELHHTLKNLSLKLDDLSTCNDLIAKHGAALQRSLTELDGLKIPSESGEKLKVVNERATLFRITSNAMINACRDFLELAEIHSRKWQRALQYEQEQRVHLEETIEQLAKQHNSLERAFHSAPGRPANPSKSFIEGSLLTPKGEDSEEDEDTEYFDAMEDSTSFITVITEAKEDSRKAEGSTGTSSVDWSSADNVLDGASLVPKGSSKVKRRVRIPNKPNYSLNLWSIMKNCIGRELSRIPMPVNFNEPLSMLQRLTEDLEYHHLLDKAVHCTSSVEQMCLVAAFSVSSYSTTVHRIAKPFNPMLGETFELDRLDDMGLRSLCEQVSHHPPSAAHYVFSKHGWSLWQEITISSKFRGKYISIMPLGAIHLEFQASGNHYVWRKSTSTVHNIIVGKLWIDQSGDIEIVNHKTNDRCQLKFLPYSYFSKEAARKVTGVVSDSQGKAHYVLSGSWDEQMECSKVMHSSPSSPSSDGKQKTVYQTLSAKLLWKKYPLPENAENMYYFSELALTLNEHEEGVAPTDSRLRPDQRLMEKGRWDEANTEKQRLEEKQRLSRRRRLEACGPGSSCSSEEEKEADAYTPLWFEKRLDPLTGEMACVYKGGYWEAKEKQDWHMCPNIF
Summary of the method: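 Inhibition of 20 nM [3H]-25-OHC binding to human ORP4 overexpressed in […] cell lysate, run in 96-well competitive format; […].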

[4] = system: N-terminal OSBP FFAT domain with VAP-A; settings: BiMC assay; cited from earlier work
HeLa cells = assay: 48 h cytotoxicity assay; assay type: cell-based; settings: for effect of co-administration on antiproliferative OSW-1 activity, HeLa: 48 h, compound at 10,000 nM with OSW-1
human OSBP [5] = target: T2, human OSBP (Homo sapiens, UniProt P22059); assay: 96-well [3H]-25-OHC competitive binding assay, OSBP; settings: compound at 10,000 nM; 20 nM 3H-25-OHC
T2 sequence (P22059 1-807): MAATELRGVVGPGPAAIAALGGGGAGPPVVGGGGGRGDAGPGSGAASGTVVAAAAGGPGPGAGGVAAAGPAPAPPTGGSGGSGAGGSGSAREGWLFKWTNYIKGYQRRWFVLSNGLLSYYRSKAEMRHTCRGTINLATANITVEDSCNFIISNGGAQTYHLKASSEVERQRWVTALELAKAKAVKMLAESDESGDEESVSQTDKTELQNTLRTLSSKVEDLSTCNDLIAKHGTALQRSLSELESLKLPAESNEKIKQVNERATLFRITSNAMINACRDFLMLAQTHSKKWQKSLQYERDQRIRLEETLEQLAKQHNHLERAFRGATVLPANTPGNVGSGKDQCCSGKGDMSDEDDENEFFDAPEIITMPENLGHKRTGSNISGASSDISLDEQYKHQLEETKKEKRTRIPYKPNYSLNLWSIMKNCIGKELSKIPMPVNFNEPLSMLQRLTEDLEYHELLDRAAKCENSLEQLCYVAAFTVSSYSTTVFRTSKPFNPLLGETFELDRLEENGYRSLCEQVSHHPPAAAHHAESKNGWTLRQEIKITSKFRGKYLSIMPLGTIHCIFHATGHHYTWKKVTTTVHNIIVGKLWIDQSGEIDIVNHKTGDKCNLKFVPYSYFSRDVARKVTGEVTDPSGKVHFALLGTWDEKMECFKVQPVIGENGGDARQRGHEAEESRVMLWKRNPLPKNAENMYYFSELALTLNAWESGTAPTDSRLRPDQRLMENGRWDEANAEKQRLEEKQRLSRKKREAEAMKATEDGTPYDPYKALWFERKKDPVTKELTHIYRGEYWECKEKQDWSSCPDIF

OSBP C-terminal ORD = settings: OSBP proteolyzed fragments; cited from earlier work
HCT-116 cells = assay: Trypan Blue cell viability assay; assay type: cell-based; settings: for effect on cell population (cell counting after Trypan blue staining): 24 h, OSW-1 1 nM, ITZ, THEV, TTP 10,000 nM, each alone
immortalized cell lines = assay: 48 h assay for cell metabolic activity; assay type: cell-based; settings: at <10,000 nM concentrations, Fig. 4B, Supp. Fig. 1
human OSBP [6] = target: T2, human OSBP; settings: cited from earlier work
human ORP4 [7] = target: T1, human ORP4; settings: cited from earlier work
[8] = system: Echovirus 2 (strain Echo2–01); settings: HeLa; 1 nM OSW-1; infection 24 h after treatment ended; cited from earlier work
cells = settings: 6 h OSW-1 treatment of cells; cited from earlier work
[9] = system: OSBP levels in HeLa cells; assay: OSBP levels in HeLa cells after 6 h treatment and 24 h compound-free recovery; assay type: cell-based, human; settings: 6 h OSW-1 (10 nM) treatment, 24 h recovery, just prior to viral infection
Summary of the method: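 HeLa cells exposed 6 h to compound in complete medium, washed three times, then held 24 h in compound-free complete medium. OSBP read by Western blot (A-5 antibody, β-actin reference) at the time point corresponding to viral inoculation in washout antiviral runs.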

[10] = system: Coxsackievirus A9 (strain CoxA9–01); settings: HeLa; 1 nM OSW-1; infection 24 h after treatment ended; cited from earlier work
HEK293 cells = assay: 48 h cytotoxicity assay; assay type: cell-based; settings: read-out: growth inhibition 50% (GI50), HEK293 cells; 48 h treatment

Q: For `C[C@H](CCCC(C)(C)O)[C@H]1CC[C@H]2[C@@H]3CC=C4C[C@@H](O)CC[C@]4(C)[C@H]3CC[C@]12C` [25-OHC, 25-hydroxycholesterol], which OSBP cellular localization [1] is on record?
A: strongly colocalizes OSBP with the Golgi marker in a small area

Q: And the “effect on OSBP levels in cells” value (OSBP levels in cells)?
A: does not reduce OSBP levels in cells; also recorded: do not reduce OSBP levels

Q: What does the source list for `CCC(C)n1ncn(-c2ccc(N3CCN(c4ccc(OCC5COC(Cn6cncn6)(c6ccc(Cl)cc6Cl)O5)cc4)CC3)cc2)c1=O` (stereo not shown) [ITZ, itraconazole]?
A: effect of co-administration on OSW-1-induced reduction of OSBP levels [2]: partially blocks the reduction of OSBP levels; effect on OSBP cellular levels [2]: do not reduce OSBP levels; Kd (full-length GFP-OSBP): ~430 nM; OSBP cellular localization on co-administration with OSW-1 [1]: produces a tight localization of OSBP with a stronger signal than OSW-1 alone; OSBP cellular localization [1]: causes OSBP to adopt a more punctate pattern closely associated with the Golgi marker; inhibition of 25-OHC binding to ORP4 (human ORP4 [3]): no 25-OHC inhibition binding; inhibition of OSBP FFAT domain interaction with VAP-A [4]: Neither ITZ (3) or TTP (5) substantially inhibited; effect of co-administration on antiproliferative OSW-1 activity, HeLa (HeLa cells): does not significantly affect the antiproliferative OSW-1 activity; inhibition of 25-OHC binding to OSBP (human OSBP [5]): no 25-OHC inhibition binding; effect on ORD lipid transfer activity (OSBP C-terminal ORD): blocked the ORD transfer activity of both sterols and PI4P; effect on cell population (cell counting after Trypan blue staining) (HCT-116 cells): 15–20%; antiproliferative activity (immortalized cell lines): no antiproliferative activity

Q: Which “effect on OSBP cellular levels” value [2] does the source give for `COc1ccc(C(=O)O[C@H]2[C@H](O[C@@H]3[C@@H](OC(C)=O)[C@H](O[C@H]4C[C@H]5[C@@H]6CC=C7C[C@@H](O)CC[C@]7(C)[C@H]6CC[C@]5(C)[C@@]4(O)[C@H](C)C(=O)CCC(C)C)OC[C@@H]3O)OC[C@@H](O)[C@@H]2O)cc1` [OSW-1] here?
A: pronounced reduction of OSBP cellular levels

Q: And the OSBP cellular localization [1]?
A: remaining OSBP is tightly grouped around one location

Q: What about the “Ki, competitive inhibition of 25-OHC binding to OSBP” value (human OSBP [6]) of the same compound?
A: low nanomolar

Q: And the “Ki, competitive inhibition of 25-OHC binding to ORP4” value (human ORP4 [7])?
A: low nanomolar

Q: And the “prophylactic antiviral protection, Echovirus 2” value [8]?
A: conferred significant antiviral protection

Q: And the “cytotoxicity of 6 h treatment” value (cells)?
A: not cytotoxic nor anti-proliferative

Q: What about the “reduction of cellular OSBP levels” value [9] of the same compound?
A: > 90%

Q: What about the GI50 (HeLa cells; read-out: growth inhibition 50% (GI50), HeLa cells, 48 h treatment) of the same compound?
A: 0.33 nM

Q: What about the “prophylactic antiviral protection, Cosackievirus 9a” value [10] of the same compound?
A: conferred significant antiviral protection

Q: What about the “duration of repression of OSBP levels after compound treatment is stopped” value (OSBP levels in cells; 1 nM OSW-1 for 6 h, then compound removed) of the same compound?
A: 72 h

Q: What about the “reduction of OSBP levels in cells” value (OSBP levels in cells; short duration (1–6 h), non-cytotoxic dose) of the same compound?
A: > 90%

Q: What about the “effect on cell population (cell counting after Trypan blue staining)” value (HCT-116 cells) of the same compound?
A: 15–20%

Q: And the GI50 (HEK293 cells)?
A: 0.22 nM

Q: For `CC1(C)C[C@H]2[C@@H]3CC=C4C[C@@H](OC5CCCCO5)CC[C@]4(C)[C@H]3CC[C@]2(C)[C@H]1O` (stereo partly shown) [THEV], which “effect of co-administration on OSW-1-induced reduction of OSBP levels” value [2] is on record?
A: partially blocks the reduction of OSBP levels

Q: And the “effect on OSBP cellular levels” value [2]?
A: do not reduce OSBP levels

Q: What about the “OSBP cellular localization on co-administration with OSW-1” value [1] of the same compound?
A: produces cellular localization effects with elements of both OSW-1 and THEV treatment alone

Q: And the OSBP cellular localization [1]?
A: induces OSBP localization to confined area tightly packed with the Golgi marker

Q: What about the “effect of co-administration on antiproliferative OSW-1 activity, HeLa” value (HeLa cells) of the same compound?
A: does not significantly affect the antiproliferative OSW-1 activity

Q: And the “effect of co-administration with OSW-1 on cell population (Trypan blue)” value (HCT-116 cells; 24 h, 10,000 nM compound with 1 nM OSW-1)?
A: rescues cell population numbers

Q: And the “effect on cell population (cell counting after Trypan blue staining)” value (HCT-116 cells)?
A: does not affect the cell population

Q: And the antiproliferative activity (immortalized cell lines)?
A: no antiproliferative activity

Q: Which “effect on OSBP cellular levels” value [2] does the source give for `CC(=O)O[C@H]1C(=O)[C@@]2(C)[C@H]([C@H](OC(=O)c3ccccc3)[C@]3(O)C[C@H](OC(=O)[C@H](O)[C@@H](NC(=O)c4ccccc4)c4ccccc4)C(C)=C1C3(C)C)[C@]1(OC(C)=O)CO[C@@H]1C[C@@H]2O` [Taxol] here?
A: OSBP levels are not reduced

Q: With `CC(C)=CCC/C(C)=C/Cc1c(O)cc(/C=C/c2cc(O)c3c(c2)C[C@@H]2C(C)(C)[C@H](O)[C@H](O)C[C@@]2(C)O3)cc1O` [schweinfurthin A] as the compound, how does the “effect on OSBP levels in cells” value (OSBP levels in cells) read?
A: do not reduce OSBP levels
